Measured values pooled from the literature.
Compare with care: the assays were run in different laboratories.
Target: Dual specificity mitogen-activated protein kinase kinase 2 (MAP2K2, Homo sapiens, UniProt P36507)

| Structure (SMILES) | assay | conditions | measurement | value |
| --- | --- | --- | --- | --- |
| CN1CCN(c2cnc3c(C4CCN(C(=O)c5ccc(OC(F)(F)F)cc5N)CC4)ncnc3c2)CC1 | cell-free assay, competition with immobilised ligand | 1 µM | remaining binding | 100% |
| N#CCCc1ccc2c(c1)-c1[nH]c3ccc([N+](=O)[O-])cc3c1CC(=O)N2 | cell-free assay | 0.5 µM | remaining signal | 90.3% |
| Cn1c2c(c3ccc(Cl)c(Cl)c31)C(C#N)C1(CCCC1)NC2=O (centres unmarked) | thermal stability, DSF | 10 µM | ΔTm | -0.4 °C |
| CN([C@@H]1CCc2c(CC(=O)O)c3cc(S(C)(=O)=O)ccc3n2C1)S(=O)(=O)c1ccc(F)cc1 | cell-free assay, competition with immobilised ligand | 1 µM | remaining binding | 95% |
| Nc1ncnc2occ(-c3ccc(NC(=O)Nc4cc(C(F)(F)F)ccc4F)cc3)c12 | cell-free assay, inhibitor | 20 µM | remaining signal | 7.1% |
| CNC(=O)c1ccc(Nc2ncc(C(F)(F)F)c(NCc3nccnc3N(C)S(C)(=O)=O)n2)cc1 | cell-free assay, competition with immobilised ligand | 0.1 µM | remaining binding | 100% |
| CN1CC(Oc2cnc(C#N)cc2-c2ccn3nc(NC(=O)C4CC4)cc3c2)C1 | enzyme activity, inhibitor | 1 µM | inhibition | 14% |
| N#Cc1ccc(Nc2ccc3[nH]c(=O)[nH]c3c2)c(Cl)c1 | cell-free assay, competition with immobilised ligand | 1 µM | remaining binding | 93% |
| CCN(CC)CCNC(=O)c1c(C)[nH]c(/C=C2\C(=O)Nc3ccc(F)cc32)c1C | cell-free assay | 0.5 µM | remaining signal | 25.4% |
| CC(C)(O)[C@H]1CC[C@H](Nc2ccc3ncc(-c4cccc(C(F)(F)F)c4)n3n2)CC1 | enzyme activity, inhibitor | 1 µM | remaining activity | 101% |
| Cn1c(=O)n(-c2ccc(C(C)(C)C#N)cc2)c2c3cc(-c4cnc5ccccc5c4)ccc3ncc21 | enzyme activity, inhibitor | 10 µM | remaining activity | 86% |
| COc1cc(/C=C/C(=O)CC(=O)/C=C/c2ccc(O)c(OC)c2)ccc1O | enzyme activity, inhibitor | 1 µM | activity vs control | 91% |
| COc1cc(Cl)c(C(=O)N[C@@H](CN[C@H]2CC[C@@H](N)CC2)Cc2ccc(C#N)cc2)cc1-c1ccc(CN[C@H](C)c2ccc(C)cc2)o1 | enzyme activity, inhibitor | 1 µM | remaining activity | 115% |
| Nc1c(C(=O)NCc2ccc(C(=O)NCCCC3CCCCC3)cc2)cnn1-c1ccccc1 | cell-free assay, competition with immobilised ligand | 0.1 µM | remaining binding | 100% |
| Cn1c2c(Cl)c(Cl)ccc2c2cn[nH]c(=O)c21 | thermal stability, DSF | 10 µM | ΔTm | -0.3 °C |
| COc1cc2ncnc(Nc3ccc(Oc4ccccc4)c(C)c3C)c2cc1OC | enzyme activity, inhibitor | 1 µM | inhibition | -7% |

| Structure (SMILES) | assay | conditions | measurement | value |
| --- | --- | --- | --- | --- |
| Oc1cccc(-c2nc(N3CCOCC3)c3oc4ncccc4c3n2)c1 | enzyme activity, inhibitor | 10 µM | remaining activity | 115% |
| CCC1(CC)NC(=O)c2c(c3ccc(Cl)c(Cl)c3n2C)C1C#N (centres unmarked) | thermal stability, DSF | 10 µM | ΔTm | -0.4 °C |
| O=C(CSc1nc2nccnc2c(=O)n1CCc1ccccc1)Nc1nccs1 | enzyme activity, inhibitor | 10 µM | inhibition | -3% |
| CC1(C)NC(=O)c2[nH]c3c(Cl)c(Cl)ccc3c2C1C#N (centres unmarked) | thermal stability, DSF | 10 µM | ΔTm | -0.4 °C |
| COc1cc(-c2cc(-c3ccc(N4CCNCC4)cc3)cnc2C)cc(OC)c1OC | enzyme activity, inhibitor | 1 µM | inhibition | 8% |
| C[C@H](NC(=O)c1cnc2n1[C@](C)(Cc1ccc(C#N)cc1)C(=O)N2c1cc(Cl)c(F)c(Cl)c1)C(=O)NC1(c2ccccn2)CC1 | cell-free assay, competition with immobilised ligand | 1 µM | remaining binding | 90% |
| FC(F)(F)Oc1cccc(-c2cnc3ccc(-c4ccncc4)nn23)c1 | enzyme activity, inhibitor, radiometric | 1 µM | activity vs control | 84% |
| CC(C)(C)c1nc2c(s1)c1nc(N)ncc1c1ccc(NS(=O)(=O)c3c(F)cccc3F)c(F)c12 | enzyme activity, inhibitor, radiometric | 1 µM | remaining activity | 92% |
| Cc1ccc(C(=O)Nc2ccc(CN3CCN(C)CC3)c(C(F)(F)F)c2)cc1C#Cc1cnc2cccnn12 | enzyme activity, inhibitor | 23.5 nM | remaining activity | 97% |
| Nc1cnc(N2CCc3cc(S(=O)(=O)Nc4c(F)cc(Cl)cc4F)cc(N4CCCC4=O)c32)nc1 | cell-free assay, competition with immobilised ligand | 1 µM | remaining binding | 92% |
| COc1cc(Nc2cnc(C#N)c(O[C@H](C)CN(C)C)n2)ncc1-c1cnn(C)c1 | enzyme activity, inhibitor, radiometric | 1 µM | remaining activity | 76% |
| CN1CCC2(CC1)NC(=O)c1c(c3ccc(Cl)c(Cl)c3n1C)C2C#N (racemic) | thermal stability, DSF | 10 µM | ΔTm | -0.3 °C |
| CCc1ccccc1C(=O)Nc1n[nH]c2c(C)c(F)c(C3C(C#N)=C(C)N(C)C(C)=C3C#N)cc12 | cell-free assay, competition with immobilised ligand | 1 µM | remaining binding | 100% |
| O=C(Nc1cnn(-c2csc(C(=O)NC3COC3)c2)c1)Nc1c(F)cccc1Cl | enzyme activity, inhibitor | 5 µM | remaining activity | 90.6% |
| N#CC(=C(N)Sc1ccc(N)cc1)c1ccccc1C(F)(F)F | cell-free assay | 0.5 µM | remaining signal | 94.5% |
| Cn1c2c(c3ccc(Cl)c(Cl)c31)C(C#N)C1(CCOCC1)NC2=O (centres unmarked) | thermal stability, DSF | 10 µM | ΔTm | -0.4 °C |
